In ChEMBL document CHEMBL1208778, “Synthesis and anti-cancer activity of chalcone linked imidazolones” (2010):
Calls of active or inactive are those of the source. The rule behind the calls is not given here.

Experiments:
MCF7 [1] = assay: Cell cycle arrest in human MCF7 cells assessed as accumulation at G0 phase at 10 uM after 24 hrs by FACS analysis; assay type: functional
Outline: (§1)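 MCF-7 breast carcinoma cells were exposed to 10 µM test compound for 24 h, with DMSO as the vehicle control. Cell-cycle distribution was read by FACS as the percentage of cells in G0, G1, S and G2/M.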

MCF7 [2] = assay: Cell cycle arrest in human MCF7 cells assessed as accumulation at G1 phase at 10 uM after 24 hrs by FACS analysis; assay type: functional; outline: as §1
MCF7 [3] = assay: Cell cycle arrest in human MCF7 cells assessed as accumulation at S phase at 10 uM after 24 hrs by FACS analysis; assay type: functional; outline: as §1
MCF7 [4] = assay: Cell cycle arrest in human MCF7 cells assessed as accumulation at G2/M phase at 10 uM after 24 hrs by FACS analysis; assay type: functional; outline: as §1
MCF7 [5] = assay: Cell cycle arrest in human MCF7 cells assessed as accumulation at G0 phase at 30 uM after 24 hrs by FACS analysis; assay type: functional
Outline: (§2)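 MCF-7 cells were treated at 30 µM for 24 h alongside a DMSO control. Fractions in G0, G1, S and G2/M phases were measured by FACS, and values are means of three experiments.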

MCF7 [6] = assay: Cell cycle arrest in human MCF7 cells assessed as accumulation at G1 phase at 30 uM after 24 hrs by FACS analysis; assay type: functional; outline: as §2
MCF7 [7] = assay: Cell cycle arrest in human MCF7 cells assessed as accumulation at S phase at 30 uM after 24 hrs by FACS analysis; assay type: functional; outline: as §2
MCF7 [8] = assay: Cell cycle arrest in human MCF7 cells assessed as accumulation at G2/M phase at 30 uM after 24 hrs by FACS analysis; assay type: functional; outline: as §2
MCF7 [9] = assay: Induction of apoptosis in human MCF7 cells assessed as decrease in procaspase 7 level at 30 uM after 24 hrs by Western blot analysis; assay type: functional, cell-based
Outline: (§3)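 MCF-7 breast carcinoma cells were exposed to 30 µM compound for 24 h, with CA-4 as positive control. Cell lysates were then immunoblotted with antibodies to procaspase-7 and cleavage-specific PARP, using β-actin as loading control.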

MCF7 [10] = assay: Induction of apoptosis in human MCF7 cells assessed as […] in PARP cleavage at 30 uM after 24 hrs by Western blot analysis; assay type: functional, cell-based; outline: as §3
[11] = Growth inhibition of human RPMI8266 cells; assay type: functional
Outline: (§4)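 Five-dose testing was run within the NCI (Bethesda) in vitro Anticancer Screen Program on a panel of 53 human tumour cell lines from nine cancer types. Growth inhibition is reported as GI50.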

K562 = assay: Growth inhibition of human K562 cells; assay type: functional; outline: as §4
A549 = assay: Growth inhibition of human A549 cells; assay type: functional; outline: as §4
EKVX = assay: Growth inhibition of human EKVX cells; assay type: functional; outline: as §4
HOP-62 = assay: Growth inhibition of human HOP62 cells; assay type: functional; outline: as §4
HOP-92 = assay: Growth inhibition of human HOP92 cells; assay type: functional; outline: as §4
NCI-H226 = assay: Growth inhibition of human NCI-H226 cells; assay type: functional; outline: as §4
NCI-H23 = assay: Growth inhibition of human NCI-H23 cells; assay type: functional; outline: as §4
NCI-H322M = assay: Growth inhibition of human NCI-H322M cells; assay type: functional; outline: as §4
NCI-H460 = assay: Growth inhibition of human NCI-H460 cells; assay type: functional; outline: as §4
NCI-H522 = assay: Growth inhibition of human NCI-H522 cells; assay type: functional; outline: as §4
COLO 205 = assay: Growth inhibition of human COLO205 cells; assay type: functional; outline: as §4
HCC 2998 = assay: Growth inhibition of human HCC2998 cells; assay type: functional; outline: as §4
HCT-116 = assay: Growth inhibition of human HCT116 cells; assay type: functional; outline: as §4
HCT-15 = assay: Growth inhibition of human HCT15 cells; assay type: functional; outline: as §4
HT-29 = assay: Growth inhibition of human HT-29 cells; assay type: functional; outline: as §4
KM12 = assay: Growth inhibition of human KM12 cells; assay type: functional; outline: as §4
SW-620 = assay: Growth inhibition of human SW620 cells; assay type: functional
Outline: (§5)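 Compounds that passed a preliminary screen were tested at five doses in the NCI (Bethesda) in vitro Anticancer Screen Program against a 53-line human tumour panel spanning leukemia, lung, colon, CNS, melanoma, ovarian, renal, prostate and breast. Growth inhibition is reported as GI50.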

SF-268 = assay: Growth inhibition of human SF268 cells; assay type: functional; outline: as §4
SF-295 = assay: Growth inhibition of human SF295 cells; assay type: functional; outline: as §4
SF-539 = assay: Growth inhibition of human SF539 cells; assay type: functional; outline: as §4
SNB-19 = assay: Growth inhibition of human SNB19 cells; assay type: functional; outline: as §5
SNB-75 = assay: Growth inhibition of human SNB75 cells; assay type: functional; outline: as §5
U-251 = assay: Growth inhibition of human U251 cells; assay type: functional; outline: as §5
A498 = assay: Growth inhibition of human A498 cells; assay type: functional; outline: as §4
786-0 = assay: Growth inhibition of human 786-0 cells; assay type: functional; outline: as §4
ACHN = assay: Growth inhibition of human ACHN cells; assay type: functional; outline: as §4
CAKI-1 = assay: Growth inhibition of human Caki1 cells; assay type: functional; outline: as §4
RXF 393 = assay: Growth inhibition of human RXF393 cells; assay type: functional; outline: as §4
SN12C = assay: Growth inhibition of human SN12C cells; assay type: functional; outline: as §5
TK-10 = assay: Growth inhibition of human TK10 cells; assay type: functional; outline: as §5
UO-31 = assay: Growth inhibition of human UO31 cells; assay type: functional; outline: as §5
PC-3 = assay: Growth inhibition of human PC3 cells; assay type: functional; outline: as §4
OVCAR-3 = assay: Growth inhibition of human OVCAR-3 cells; assay type: functional; outline: as §4
OVCAR-4 = assay: Growth inhibition of human OVCAR4 cells; assay type: functional; outline: as §4
OVCAR-5 = assay: Growth inhibition of human OVCAR5 cells; assay type: functional; outline: as §4
OVCAR-8 = assay: Growth inhibition of human OVCAR8 cells; assay type: functional; outline: as §4
NCI/ADR-RES = assay: Growth inhibition of human NCI/ADR-RES cells; assay type: functional; outline: as §4
SK-OV-3 = assay: Growth inhibition of human SKOV3 cells; assay type: functional; outline: as §5
MCF7 [12] = assay: Growth inhibition of human MCF7 cells; assay type: functional; outline: as §4
MDA-MB-231 = assay: Growth inhibition of human MDA-MB-231 cells; assay type: functional; outline: as §4
[13] = Growth inhibition of human Hs 578T cells; assay type: functional; outline: as §4
BT-549 = assay: Growth inhibition of human BT549 cells; assay type: functional; outline: as §4
T47D = assay: Growth inhibition of human T47D cells; assay type: functional; outline: as §5
LOX IMVI = assay: Growth inhibition of human LOXIMVI cells; assay type: functional; outline: as §4
Malme-3M = assay: Growth inhibition of human MALME-3M cells; assay type: functional; outline: as §4
M14 = assay: Growth inhibition of human M14 cells; assay type: functional; outline: as §4
MDA-MB-435 = assay: Growth inhibition of human MDA-MB-435 cells; assay type: functional; outline: as §4
SK-MEL-2 = assay: Growth inhibition of human SK-MEL-2 cells; assay type: functional; outline: as §4
SK-MEL-28 = assay: Growth inhibition of human SK-MEL-28 cells; assay type: functional; outline: as §4
SK-MEL-5 = assay: Growth inhibition of human SK-MEL-5 cells; assay type: functional; outline: as §4
UACC-257 = assay: Growth inhibition of human UACC257 cells; assay type: functional; outline: as §5
UACC-62 = assay: Growth inhibition of human UACC62 cells; assay type: functional; outline: as §5

With COc1cc(/C=C/C(=O)c2cccc(N)c2)cc(OC)c1OC the Activity (MCF7 [1]) was 2.87%, the Activity (MCF7 [2]) was 56.17% and the Activity (MCF7 [3]) was 14.96%. For the same compound, the Activity (MCF7 [4]) was 23.57%, the Activity (MCF7 [5]) was 22.58% and the Activity (MCF7 [6]) was 52.31%. The Activity (MCF7 [7]) was 9.31%, the Activity (MCF7 [8]) was 15.8% and the Activity (MCF7 [9]) was “inactive”. The Activity (MCF7 [10]) was “inactive”.

Compound COc1ccc(-c2cn(-c3cccc(C(=O)/C=C/c4cc(OC)c(OC)c(OC)c4)c3)c(=O)[nH]2)cc1 has a GI50 [11] of 920 nM, a GI50 (K562) of 1270 nM and a GI50 (A549) of 11800 nM. For the same compound, the GI50 (EKVX) was 4200 nM, the GI50 (HOP-62) was 5910 nM and the GI50 (HOP-92) was 14900 nM. It also gave a GI50 (NCI-H226) of 35200 nM, a GI50 (NCI-H23) of 1630 nM and a GI50 (NCI-H322M) of 2660 nM. It also gave a GI50 (NCI-H460) of 1560 nM, a GI50 (NCI-H522) of 1850 nM and a GI50 (COLO 205) of 1840 nM. It also gave a GI50 (HCC 2998) of 1640 nM, a GI50 (HCT-116) of 370 nM and a GI50 (HCT-15) of 1380 nM. It also gave a GI50 (HT-29) of 1280 nM, a GI50 (KM12) of 1420 nM and a GI50 (SW-620) of 450 nM. The GI50 (SF-268) was 3210 nM, the GI50 (SF-295) was 4950 nM and the GI50 (SF-539) was 2000 nM. It also gave a GI50 (SNB-19) of 4380 nM, a GI50 (SNB-75) of 4590 nM and a GI50 (U-251) of 880 nM. It also gave a GI50 (A498) of 4210 nM, a GI50 (786-0) of 1610 nM and a GI50 (ACHN) of 1820 nM. For the same compound, the GI50 (CAKI-1) was 3050 nM, the GI50 (RXF 393) was 1920 nM and the GI50 (SN12C) was 3500 nM. It also gave a GI50 (TK-10) of 3040 nM, a GI50 (UO-31) of 1910 nM and a GI50 (PC-3) of 6220 nM. For the same compound, the GI50 (OVCAR-3) was 1780 nM, the GI50 (OVCAR-4) was 3570 nM and the GI50 (OVCAR-5) was 2640 nM. It also gave a GI50 (OVCAR-8) of 2530 nM, a GI50 (NCI/ADR-RES) of 1700 nM and a GI50 (SK-OV-3) of 4600 nM. It also gave a GI50 (MCF7 [12]) of 440 nM, a GI50 (MDA-MB-231) of 5480 nM and a GI50 [13] of 3390 nM. For the same compound, the GI50 (BT-549) was 2590 nM, the GI50 (T47D) was 3840 nM and the GI50 (LOX IMVI) was 720 nM. It also gave a GI50 (Malme-3M) of 1790 nM, a GI50 (M14) of 1850 nM and a GI50 (MDA-MB-435) of 1860 nM. The GI50 (SK-MEL-2) was 2630 nM, the GI50 (SK-MEL-28) was 2030 nM and the GI50 (SK-MEL-5) was 2030 nM. For the same compound, the GI50 (UACC-257) was 3040 nM, the GI50 (UACC-62) was 2060 nM and the Activity (MCF7 [1]) was 3.79%. For the same compound, the Activity (MCF7 [2]) was 60.66%, the Activity (MCF7 [3]) was 21.47% and the Activity (MCF7 [4]) was 14.08%. It also gave an Activity (MCF7 [5]) of 36.02%, an Activity (MCF7 [6]) of 46.02% and an Activity (MCF7 [7]) of 8.45%. For the same compound, the Activity (MCF7 [8]) was 9.51%.
